Values belong to the compound of their own block, whether it stands above or below them. The source made the active and inactive calls. No cut-off for these calls is given here.
Assays:
H4 [1] = assay: Induction of amyloid beta (1 to 37) secretion in human H4 cells overexpressing APP incubated for overnight by Western blot analysis; type: functional, cell-based
[2] = Inhibition of amyloid beta (1 to 42) secretion in human H4 cells overexpressing APP incubated for overnight by HTRF analysis; type: functional, cell-based
H4 [3] = assay: Induction of amyloid beta (1 to 38) secretion in human H4 cells overexpressing APP incubated for overnight by Western blot analysis; type: functional, cell-based
[4] = Suppression of total amyloid beta secretion in human H4 cells overexpressing APP incubated for overnight by Western blot analysis; type: ADME, cell-based
[5] = Oral bioavailability in cynomolgus monkey incubated for 24 hrs by LC-MS/MS analysis; type: ADME, organism-based, Macaca fascicularis; details: in vivo
[6] = Plasma concentration in triple transgenic LaFerla mouse at 30 mg/kg, po measured after 3 hrs; type: ADME, organism-based
[7] = Oral bioavailability in Beagle dog incubated for 24 hrs by LC-MS/MS analysis; type: ADME, organism-based, Canis lupus familiaris; details: in vivo
[8] = Octanol/water partition coefficient, logD of the compound at pH 6.5 by shake flask method; type: physicochemical
Method in brief: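 Octanol/water partitioning by shake flask at pH 6.5.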

[9] = Reduction in amyloid beta (1 to 42) secretion in brain in Harlan Sprague-Dawley rat at 10 mg/kg, po measured after 3 hrs relative to control; type: functional
Method in brief: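 Sprague–Dawley rats dosed 10 mg/kg po; brain Aβ1-42 measured 3 h postdose; n = 5.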

[10] = target: T1, Solute carrier organic anion transporter family member 1B1 (Homo sapiens, UniProt Q9Y6L6); assay: Inhibition of OATP1B1 (unknown origin); type: ADME
T1 sequence (Q9Y6L6 whole entry): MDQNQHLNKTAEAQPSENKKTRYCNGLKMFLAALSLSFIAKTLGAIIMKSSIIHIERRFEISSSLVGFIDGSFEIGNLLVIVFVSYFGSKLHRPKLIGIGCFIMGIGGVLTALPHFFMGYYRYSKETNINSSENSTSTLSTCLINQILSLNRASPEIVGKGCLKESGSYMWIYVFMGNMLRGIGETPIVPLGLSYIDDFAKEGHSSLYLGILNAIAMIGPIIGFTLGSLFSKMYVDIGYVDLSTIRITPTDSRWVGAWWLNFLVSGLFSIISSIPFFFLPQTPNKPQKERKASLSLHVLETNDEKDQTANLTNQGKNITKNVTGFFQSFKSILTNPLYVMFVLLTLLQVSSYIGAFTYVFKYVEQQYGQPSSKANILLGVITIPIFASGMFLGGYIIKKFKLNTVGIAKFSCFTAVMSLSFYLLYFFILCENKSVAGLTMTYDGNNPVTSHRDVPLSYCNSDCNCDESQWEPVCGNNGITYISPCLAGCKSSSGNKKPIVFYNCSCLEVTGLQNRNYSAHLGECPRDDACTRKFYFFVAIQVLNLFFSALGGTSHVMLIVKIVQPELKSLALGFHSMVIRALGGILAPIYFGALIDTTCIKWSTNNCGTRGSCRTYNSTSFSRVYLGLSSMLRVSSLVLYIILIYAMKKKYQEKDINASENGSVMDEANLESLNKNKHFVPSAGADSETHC

Rattus norvegicus = organism: Rattus norvegicus; assay: Antialzheimer activity in Harlan Sprague-Dawley rat brain assessed as reduction in amyloid beta (1 to 42) AUC relative to control; type: functional; design: scale not given: the % may be the effect or the level left
[11] = Reduction in amyloid beta (1 to 42) secretion in brain in triple transgenic LaFerla mouse at 30 mg/kg, po measured after 3 hrs relative to control; type: functional
Method in brief: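 Triple transgenic LaFerla mice (APP Swedish, MAPT P301L, PSEN1 M146V) given 30 mg/kg po; brain Aβ1-42 measured 3 h postdose; n = 3.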

[12] = target: Voltage-gated inwardly rectifying potassium channel KCNH2 (Homo sapiens, UniProt Q12809); assay: Inhibition of human ERG by patch clamp method
Voltage-gated inwardly rectifying potassium channel KCNH2, sequence (Q12809 whole entry): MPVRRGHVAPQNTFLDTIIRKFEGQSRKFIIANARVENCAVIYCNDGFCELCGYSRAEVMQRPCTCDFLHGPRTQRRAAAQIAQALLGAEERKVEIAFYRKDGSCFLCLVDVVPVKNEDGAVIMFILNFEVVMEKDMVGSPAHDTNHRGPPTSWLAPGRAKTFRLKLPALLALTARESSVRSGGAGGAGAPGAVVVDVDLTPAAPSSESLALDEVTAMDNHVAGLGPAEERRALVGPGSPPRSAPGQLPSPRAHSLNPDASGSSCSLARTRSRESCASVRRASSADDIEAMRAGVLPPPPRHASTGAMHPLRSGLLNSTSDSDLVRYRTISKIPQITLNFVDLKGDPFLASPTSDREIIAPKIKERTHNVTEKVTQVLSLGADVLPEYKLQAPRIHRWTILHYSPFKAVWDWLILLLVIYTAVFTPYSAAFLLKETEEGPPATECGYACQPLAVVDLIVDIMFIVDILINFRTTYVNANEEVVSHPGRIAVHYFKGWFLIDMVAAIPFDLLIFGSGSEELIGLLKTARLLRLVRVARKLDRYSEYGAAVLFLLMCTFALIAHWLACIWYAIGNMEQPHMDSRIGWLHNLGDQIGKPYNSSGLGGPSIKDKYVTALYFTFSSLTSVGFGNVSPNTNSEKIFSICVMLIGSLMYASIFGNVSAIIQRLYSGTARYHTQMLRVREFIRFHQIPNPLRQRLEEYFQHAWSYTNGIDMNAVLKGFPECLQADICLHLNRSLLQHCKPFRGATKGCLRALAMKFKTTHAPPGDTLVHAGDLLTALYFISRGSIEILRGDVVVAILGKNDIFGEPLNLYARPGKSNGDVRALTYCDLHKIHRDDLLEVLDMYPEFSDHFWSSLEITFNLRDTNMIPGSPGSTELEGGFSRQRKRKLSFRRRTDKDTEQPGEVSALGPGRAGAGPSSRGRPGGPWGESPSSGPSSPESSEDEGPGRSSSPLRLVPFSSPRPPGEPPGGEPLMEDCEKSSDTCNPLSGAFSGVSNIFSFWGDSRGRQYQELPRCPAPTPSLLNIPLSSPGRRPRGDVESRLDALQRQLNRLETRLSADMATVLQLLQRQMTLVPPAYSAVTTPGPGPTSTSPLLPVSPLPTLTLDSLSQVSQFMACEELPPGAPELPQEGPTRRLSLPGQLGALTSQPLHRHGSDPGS

[13] = Cardiotoxicity in rabbit assessed as NOAEL by telemetric analysis; type: toxicity, Oryctolagus cuniculus
[14] = Toxicity in rat assessed as hepatocellular necrosis at 10 to 100 mg/kg, po administered for 4 days by histological assay; type: organism-based; details: in vivo, 96 h, dose 10-100 mg/kg, time 4 day
[15] = Stability in human liver microsomes assessed as remaining compound measured after 10 mins by LC-MS/MS analysis; type: ADME, Microsome; details: read-out: Stabilty
Method in brief: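 High-throughput microsomal stability: 3 μM substrate, 1 mg/mL microsomal protein, 100 mM sodium phosphate pH 7.4, 37 °C; quenched at 10 min, LC–MS/MS, percent parent remaining reported.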

Homo sapiens [16] = assay: Antialzheimer activity in human assessed as reduction in amyloid beta (1 to 42) AUC at 1.3 mg/kg qd relative to control; design: scale not given: the % may be the effect or the level left
[17] = Plasma concentration in Harlan Sprague-Dawley rat at 10 mg/kg, po measured after 3 hrs; type: ADME, organism-based
[18] = AUC (0 to 24 hrs) in Harlan Sprague-Dawley rat incubated for 24 hrs by LC-MS/MS analysis; type: ADME; design: time 24 hrs; details: in vivo
Homo sapiens [19] = assay: Antialzheimer activity in human assessed as reduction in amyloid beta (1 to 42) AUC at 1.3 mg/kg qd relative to control; design: scale not given: the % may be the effect or the level left; remark: listed apart in the source
[20] = Toxicity in rat assessed as increase in unconjugated bilirubin in plasma at 10 to 100 mg/kg, po administered for 4 days; type: organism-based; details: in vivo, 96 h, dose 10-100 mg/kg, time 4 day
Method in brief: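 Rats dosed orally at 10, 30 and 100 mg/kg for 4 days; plasma inspected and unconjugated bilirubin assessed.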

[21] = target: T2, UDP-glucuronosyltransferase 1A1 (Homo sapiens, UniProt P22309); assay: Inhibition of human UGT1A1; type: ADME
T2 sequence (P22309 whole entry): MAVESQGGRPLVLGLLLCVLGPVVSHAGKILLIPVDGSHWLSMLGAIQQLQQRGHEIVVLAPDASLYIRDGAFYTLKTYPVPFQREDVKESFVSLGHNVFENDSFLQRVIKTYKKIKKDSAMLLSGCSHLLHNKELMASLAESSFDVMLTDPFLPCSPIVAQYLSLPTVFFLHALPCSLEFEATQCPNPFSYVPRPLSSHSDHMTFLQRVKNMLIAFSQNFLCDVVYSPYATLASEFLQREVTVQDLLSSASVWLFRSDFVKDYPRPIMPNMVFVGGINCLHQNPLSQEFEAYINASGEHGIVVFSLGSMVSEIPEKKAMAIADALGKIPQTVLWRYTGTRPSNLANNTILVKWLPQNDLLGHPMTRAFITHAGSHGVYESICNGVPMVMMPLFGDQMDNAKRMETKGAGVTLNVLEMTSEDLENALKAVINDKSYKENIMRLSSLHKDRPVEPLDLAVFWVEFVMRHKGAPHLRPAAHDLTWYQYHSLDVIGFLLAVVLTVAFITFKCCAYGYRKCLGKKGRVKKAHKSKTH

[22] = Fraction unbound in human plasma measured after 24 hrs by LC-MS/MS analysis; type: ADME, cell-free
[23] = Oral bioavailability in Sprague-Dawley rat incubated for 24 hrs by LC-MS/MS analysis; type: ADME, organism-based; details: in vivo
[24] = Ratio of drug level in brain to plasma in triple transgenic LaFerla mouse at 30 mg/kg, po measured after 3 hrs; type: ADME, organism-based

- IC50 [2]: 0.12 µM
Structure (SMILES): CNc1nc(Nc2ccc(-n3cncn3)c(OC)c2)nc(-c2ccccc2)n1
- Activity (H4 [1]): Active
- Activity (H4 [3]): Active
- Activity [4]: Non-Toxic

Structure (SMILES): CNc1nc(Nc2ccc(-n3cnc(Cl)c3)c(OC)c2)nc2c1CC[C@H]2c1ccccc1
- bioavailability [5]: 44%
- concentration at 3 h [6]: 2.1 µM
- bioavailability [7]: 64%
- logD [8]: 4.42
- inhibition in vivo at 10 mg/kg [9]: 59%
- IC50 [10]: 0.69 µM
- Activity (Rattus norvegicus): 25%
- inhibition in vivo at 30 mg/kg [11]: 86%
- IC50 [12]: 0.2 µM
- IC50 [2]: 0.002 µM
- NOAEL [13]: 15 µM
- Activity [14]: Toxic
- remaining at 10 min [15]: 96%
- Activity (Homo sapiens [16]): 25%
- concentration at 3 h [17]: 1.7 µM
- AUC(0-t) at 24 h [18]: 7.6 µM·h
- Activity (Homo sapiens [19]): 25%
- Activity [20]: Toxic
- IC50 [21]: 1.4 µM
- Fu [22]: 0.1%
- F [23]: 49%

- IC50 [2]: 0.031 µM
- BPR [24]: 0.47
Structure (SMILES): CNc1nc(Cc2ccccc2)nc(Nc2ccc(-n3cnc(C)c3)c(OC)c2)n1
- inhibition in vivo at 30 mg/kg [11]: 32%
